Assay results reported in ChEMBL document CHEMBL5058577, “EUbOPEN Chemogenomics Library 2 (Multiplex)” (2022).

System: U2OS
Assay: Multiplex assay against U2OS
Format: toxicity, cell-based
Settings: human
Outline: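 Cells were classed with CellPathfinder machine-learning gating, first as Hoechst high-intensity objects or normal cells, then (normal cells) as healthy, pyknosed or fragmented nuclei, and finally (pyknosed cells) as mitotic or apoptotic. Staining of live cells at seeding used Hoechst33342, BioTracker Green Microtubule Cytoskeleton Dye, MitoTracker Red and Annexin V Alexa Fluor 680, with imaging on a CQ1 microscope at 37°C and 5% CO2 after compound addition. Tubulin, mitochondrial-mass and membrane-permeability phenotypes are per cents of healthy-nucleus cells.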

[1] = 12 h, 1 µM, compound concentration 1 uM, replicate 1
[2] = 12 h, 1 µM, compound concentration 1 uM, replicate 2
[3] = 12 h, 10 µM, compound concentration 10 uM, replicate 1
[4] = 12 h, 10 µM, compound concentration 10 uM, replicate 2
[5] = 24 h, 1 µM, compound concentration 1 uM, replicate 1
[6] = 24 h, 1 µM, compound concentration 1 uM, replicate 2
[7] = 24 h, 10 µM, compound concentration 10 uM, replicate 1
[8] = 24 h, 10 µM, compound concentration 10 uM, replicate 2
[9] = 48 h, 1 µM, compound concentration 1 uM, replicate 1
[10] = 48 h, 1 µM, compound concentration 1 uM, replicate 2
[11] = 48 h, 10 µM, compound concentration 10 uM, replicate 1
[12] = 48 h, 10 µM, compound concentration 10 uM, replicate 2

Q: For `NCCc1cn(S(=O)(=O)c2c(Cl)nc3sccn23)c2ccccc12.O=C(O)C(=O)O`, which “Population Apoptotic (%)” value [1] is on record?
A: Its value is 66%.

Q: What about the “Population Fragmented Nuclei (%)” value [1] of the same molecule?
A: The value was 30%.

Q: What about the “Population Healthy Nuclei (%)” value [1] of the same molecule?
A: Its value is 58%.

Q: And the “Population Hoechst High Intensity Objects (%)” value [1]?
A: Its value is 1%.

Q: And the “Population Membrane Permeable-Phenotype (%)” value [1]?
A: Its value is 9%.

Q: And the “Population Mitochondria Different-Phenotype (%)” value [1]?
A: Its value is 6%.

Q: What about the “Population Mitotic Cells (%)” value [1] of the same molecule?
A: Its value is 33%.

Q: What about the “Population Normal (%)” value [1] of the same molecule?
A: The value was 98%.

Q: And the “Population Pyknosed Nuclei (%)” value [1]?
A: Its value is 10%.

Q: And the “Population Tubulin-Different-Phenotype (%)” value [1]?
A: The value was 6%.

Q: What about the “Total Cell Count” value [1] of the same molecule?
A: Its value is 280.

Q: And the “Population Apoptotic (%)” value [2]?
A: The value was 81%.

Q: And the “Population Fragmented Nuclei (%)” value [2]?
A: The value was 17%.

Q: And the “Population Healthy Nuclei (%)” value [2]?
A: Its value is 72%.

Q: And the “Population Membrane Permeable-Phenotype (%)” value [2]?
A: Its value is 4%.

Q: And the “Population Mitochondria Different-Phenotype (%)” value [2]?
A: The value was 8%.

Q: And the “Population Mitotic Cells (%)” value [2]?
A: Its value is 18%.

Q: And the “Population Pyknosed Nuclei (%)” value [2]?
A: The value was 9%.

Q: What about the “Total Cell Count” value [2] of the same molecule?
A: Its value is 116.

Q: And the “Population Apoptotic (%)” value [3]?
A: Its value is 71%.

Q: What about the “Population Fragmented Nuclei (%)” value [3] of the same molecule?
A: Its value is 26%.

Q: And the “Population Healthy Nuclei (%)” value [3]?
A: Its value is 42%.

Q: What about the “Population Hoechst High Intensity Objects (%)” value [3] of the same molecule?
A: The value was 5%.

Q: What about the “Population Membrane Permeable-Phenotype (%)” value [3] of the same molecule?
A: Its value is 42%.

Q: What about the “Population Mitochondria Different-Phenotype (%)” value [3] of the same molecule?
A: Its value is 60%.

Q: And the “Population Mitotic Cells (%)” value [3]?
A: The value was 28%.

Q: What about the “Population Normal (%)” value [3] of the same molecule?
A: Its value is 94%.

Q: And the “Population Pyknosed Nuclei (%)” value [3]?
A: The value was 30%.

Q: What about the “Population Tubulin-Different-Phenotype (%)” value [3] of the same molecule?
A: The value was 59%.

Q: What about the “Total Cell Count” value [3] of the same molecule?
A: The value was 221.

Q: And the “Population Apoptotic (%)” value [4]?
A: The value was 82%.

Q: What about the “Population Fragmented Nuclei (%)” value [4] of the same molecule?
A: The value was 20%.

Q: And the “Population Healthy Nuclei (%)” value [4]?
A: Its value is 53%.

Q: What about the “Population Hoechst High Intensity Objects (%)” value [4] of the same molecule?
A: Its value is 4%.

Q: What about the “Population Membrane Permeable-Phenotype (%)” value [4] of the same molecule?
A: The value was 30%.

Q: What about the “Population Mitochondria Different-Phenotype (%)” value [4] of the same molecule?
A: The value was 71%.

Q: What about the “Population Mitotic Cells (%)” value [4] of the same molecule?
A: Its value is 17%.

Q: And the “Population Normal (%)” value [4]?
A: Its value is 95%.

Q: What about the “Population Pyknosed Nuclei (%)” value [4] of the same molecule?
A: Its value is 26%.

Q: What about the “Population Tubulin-Different-Phenotype (%)” value [4] of the same molecule?
A: Its value is 50%.

Q: And the “Total Cell Count” value [4]?
A: The value was 115.

Q: And the “Population Apoptotic (%)” value [5]?
A: Its value is 69%.

Q: And the “Population Fragmented Nuclei (%)” value [5]?
A: The value was 25%.

Q: And the “Population Healthy Nuclei (%)” value [5]?
A: The value was 66%.

Q: And the “Population Hoechst High Intensity Objects (%)” value [5]?
A: Its value is 1%.

Q: What about the “Population Membrane Permeable-Phenotype (%)” value [5] of the same molecule?
A: The value was 6%.

Q: What about the “Population Mitochondria Different-Phenotype (%)” value [5] of the same molecule?
A: The value was 5%.

Q: And the “Population Mitotic Cells (%)” value [5]?
A: The value was 30%.

Q: What about the “Population Normal (%)” value [5] of the same molecule?
A: Its value is 98%.

Q: What about the “Population Pyknosed Nuclei (%)” value [5] of the same molecule?
A: The value was 8%.

Q: And the “Population Tubulin-Different-Phenotype (%)” value [5]?
A: The value was 3%.

Q: And the “Total Cell Count” value [5]?
A: The value was 326.

Q: What about the “Population Apoptotic (%)” value [6] of the same molecule?
A: Its value is 78%.

Q: What about the “Population Fragmented Nuclei (%)” value [6] of the same molecule?
A: Its value is 20%.

Q: What about the “Population Healthy Nuclei (%)” value [6] of the same molecule?
A: The value was 70%.

Q: And the “Population Membrane Permeable-Phenotype (%)” value [6]?
A: Its value is 9%.

Q: And the “Population Mitochondria Different-Phenotype (%)” value [6]?
A: The value was 7%.

Q: And the “Population Mitotic Cells (%)” value [6]?
A: Its value is 21%.

Q: What about the “Population Pyknosed Nuclei (%)” value [6] of the same molecule?
A: Its value is 9%.

Q: And the “Population Tubulin-Different-Phenotype (%)” value [6]?
A: Its value is 7%.

Q: And the “Total Cell Count” value [6]?
A: Its value is 151.

Q: What about the “Population Apoptotic (%)” value [7] of the same molecule?
A: The value was 83%.

Q: What about the “Population Fragmented Nuclei (%)” value [7] of the same molecule?
A: The value was 29%.

Q: And the “Population Healthy Nuclei (%)” value [7]?
A: The value was 38%.

Q: And the “Population Hoechst High Intensity Objects (%)” value [7]?
A: Its value is 6%.

Q: What about the “Population Membrane Permeable-Phenotype (%)” value [7] of the same molecule?
A: The value was 26%.

Q: What about the “Population Mitochondria Different-Phenotype (%)” value [7] of the same molecule?
A: The value was 63%.

Q: What about the “Population Mitotic Cells (%)” value [7] of the same molecule?
A: The value was 16%.

Q: And the “Population Normal (%)” value [7]?
A: Its value is 93%.

Q: And the “Population Pyknosed Nuclei (%)” value [7]?
A: The value was 31%.

Q: What about the “Population Tubulin-Different-Phenotype (%)” value [7] of the same molecule?
A: The value was 26%.

Q: And the “Total Cell Count” value [7]?
A: The value was 240.

Q: What about the “Population Apoptotic (%)” value [8] of the same molecule?
A: The value was 86%.

Q: And the “Population Fragmented Nuclei (%)” value [8]?
A: Its value is 20%.

Q: What about the “Population Healthy Nuclei (%)” value [8] of the same molecule?
A: The value was 46%.

Q: And the “Population Hoechst High Intensity Objects (%)” value [8]?
A: Its value is 3%.

Q: And the “Population Mitochondria Different-Phenotype (%)” value [8]?
A: The value was 67%.

Q: What about the “Population Mitotic Cells (%)” value [8] of the same molecule?
A: The value was 13%.

Q: And the “Population Normal (%)” value [8]?
A: Its value is 96%.

Q: And the “Population Pyknosed Nuclei (%)” value [8]?
A: Its value is 33%.

Q: And the “Population Tubulin-Different-Phenotype (%)” value [8]?
A: The value was 38%.

Q: And the “Total Cell Count” value [8]?
A: The value was 116.

Q: And the “Population Apoptotic (%)” value [9]?
A: The value was 81%.

Q: What about the “Population Fragmented Nuclei (%)” value [9] of the same molecule?
A: The value was 21%.

Q: And the “Population Healthy Nuclei (%)” value [9]?
A: The value was 70%.

Q: And the “Population Hoechst High Intensity Objects (%)” value [9]?
A: The value was 1%.

Q: What about the “Population Membrane Permeable-Phenotype (%)” value [9] of the same molecule?
A: The value was 5%.

Q: And the “Population Mitochondria Different-Phenotype (%)” value [9]?
A: The value was 4%.

Q: What about the “Population Mitotic Cells (%)” value [9] of the same molecule?
A: The value was 18%.

Q: And the “Population Normal (%)” value [9]?
A: Its value is 98%.

Q: And the “Population Pyknosed Nuclei (%)” value [9]?
A: The value was 8%.

Q: And the “Population Tubulin-Different-Phenotype (%)” value [9]?
A: Its value is 2%.

Q: And the “Total Cell Count” value [9]?
A: Its value is 454.

Q: What about the “Population Apoptotic (%)” value [10] of the same molecule?
A: Its value is 85%.

Q: And the “Population Healthy Nuclei (%)” value [10]?
A: Its value is 66%.

Q: What about the “Population Hoechst High Intensity Objects (%)” value [10] of the same molecule?
A: Its value is 6%.

Q: What about the “Population Membrane Permeable-Phenotype (%)” value [10] of the same molecule?
A: Its value is 10%.

Q: And the “Population Mitochondria Different-Phenotype (%)” value [10]?
A: The value was 7%.

Q: What about the “Population Mitotic Cells (%)” value [10] of the same molecule?
A: The value was 14%.

Q: What about the “Population Normal (%)” value [10] of the same molecule?
A: Its value is 93%.

Q: What about the “Population Pyknosed Nuclei (%)” value [10] of the same molecule?
A: The value was 12%.

Q: And the “Population Tubulin-Different-Phenotype (%)” value [10]?
A: Its value is 7%.

Q: And the “Total Cell Count” value [10]?
A: Its value is 182.

Q: And the “Population Apoptotic (%)” value [11]?
A: Its value is 92%.

Q: And the “Population Fragmented Nuclei (%)” value [11]?
A: The value was 37%.

Q: And the “Population Healthy Nuclei (%)” value [11]?
A: Its value is 27%.

Q: And the “Population Hoechst High Intensity Objects (%)” value [11]?
A: Its value is 7%.

Q: What about the “Population Membrane Permeable-Phenotype (%)” value [11] of the same molecule?
A: Its value is 25%.

Q: And the “Population Mitochondria Different-Phenotype (%)” value [11]?
A: Its value is 56%.

Q: What about the “Population Mitotic Cells (%)” value [11] of the same molecule?
A: The value was 7%.

Q: And the “Population Normal (%)” value [11]?
A: Its value is 92%.

Q: And the “Population Pyknosed Nuclei (%)” value [11]?
A: Its value is 35%.

Q: And the “Population Tubulin-Different-Phenotype (%)” value [11]?
A: The value was 25%.

Q: And the “Total Cell Count” value [11]?
A: Its value is 241.

Q: And the “Population Fragmented Nuclei (%)” value [12]?
A: The value was 29%.

Q: And the “Population Healthy Nuclei (%)” value [12]?
A: The value was 34%.

Q: And the “Population Membrane Permeable-Phenotype (%)” value [12]?
A: Its value is 42%.

Q: What about the “Population Mitochondria Different-Phenotype (%)” value [12] of the same molecule?
A: The value was 65%.

Q: What about the “Population Tubulin-Different-Phenotype (%)” value [12] of the same molecule?
A: Its value is 42%.

Q: And the “Total Cell Count” value [12]?
A: The value was 127.
